LANA-H2A inh: blocks KSHV LANA binding to histone H2A/H2B; Q9QR71; cell-free LANA-H2A/H2B peptide, fluorescence polarization; inhibition, % (concentration not given with the values); 320,000 tested, 0.6% active; in the data active means inhibition mostly above about 10%, no sharp cut-off; inactive means mostly below about 6.7%
ATG4B inh: inhibitors of human ATG4B cysteine protease. inhibition, % at 8.33 µM. 340,000 tested, 0.51% active. ATG4B cleavage of LC3-PLA2, NBD-HPC fluorescence, 1 h. Q9Y4P1; in the data active means inhibition above about 40%
A1 inh: inhibitors of the anti-apoptotic protein A1, read as caspase activation; MEF A1-2A-BIM cells, Caspase-Glo 3/7 luminescence, 3 h; percent of clofoctol response, vehicle zero; caspase activation, % (test concentration not listed); 330,000 tested, 0.066% active;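 active means over half of replicate activation scores above 10%, or exactly half above 10 with the replicate mean above 10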
AI-2 QS mod: modulators of Vibrio harveyi AI-2 quorum sensing system. 300,000 tested, 0.4% active. activity change, % at 7.5 µM. AID 2094. Vibrio harveyi JMH597 AI-2 luminescence/OD600 ratio, 9 h; stronger effect = lower value; strain lacks LuxN and CqsS sensors; 0 = neutral-control median; in the data active means activity change below about -75%, passing the limit was not always enough;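 further: luminescence divided by OD600 gain over 9 h not by final OD600 alone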
HDAC3 inh: inhibitors of human histone deacetylase 3; recombinant HDAC3, fluorogenic peptide/trypsin coupled, fluorescence; inhibition, % at 8.3 µM; 320,000 tested, 0.15% active; AID 2718; in the data active means inhibition above about 26%, passing the limit was not always enough
Target sequence (O15379 whole entry, looked up): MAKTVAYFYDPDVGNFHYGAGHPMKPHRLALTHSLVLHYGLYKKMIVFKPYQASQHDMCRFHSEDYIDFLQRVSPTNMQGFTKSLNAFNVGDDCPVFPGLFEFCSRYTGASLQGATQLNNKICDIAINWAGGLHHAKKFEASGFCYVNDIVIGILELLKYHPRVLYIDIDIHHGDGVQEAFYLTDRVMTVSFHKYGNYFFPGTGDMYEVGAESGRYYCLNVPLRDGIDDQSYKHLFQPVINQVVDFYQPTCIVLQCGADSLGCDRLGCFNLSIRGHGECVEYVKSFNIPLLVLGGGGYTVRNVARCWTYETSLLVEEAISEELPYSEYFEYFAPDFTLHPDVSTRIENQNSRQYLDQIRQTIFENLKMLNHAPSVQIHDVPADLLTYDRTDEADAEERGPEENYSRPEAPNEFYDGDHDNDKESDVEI
HKDC1 inh: blocks human hexokinase HKDC1 activity. Q2TB90. recombinant HKDC1, G6PDH/diaphorase resazurin coupled fluorescence. inhibition, % at 20 µM. 340,000 tested, 0.16% active. AID 493160;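 active means inhibition above about 35% when tested at 20 µM, limit read from the data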;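 further: plate controls were DMSO wells with enzyme for no effect and DMSO wells lacking enzyme for full effect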
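System: Recombinant HKDC1 hexokinase | Amount: HKDC1 at 5 µg/mL | Reagent: Glucose with 1 mM ATP | Doses: Single 20 µM dose | Incubation: Reaction time 90 min, room temperature, protected from light | Signal: Coupled resazurin fluorescence, excitation 525 nm, emission 613 nm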
ATG4B conf: ATG4B (human) inhibition, single-dose confirmed; ATG4B protease fluorescent substrate cleavage assay; 320 tested, 92% active; inhibition, % at 8.33 µM; shares compounds with ATG4B inh; AID 504757; in the data active means inhibition above about 39%
PLA2 counter: PLA2 (human) inhibition in ATG4B counter-screen | shares compounds with ATG4B inh | purified PLA2, NBD-C6-HPC fluorescence, 45 min | inhibition, % at 8.33 µM | 1,600 tested, 66% active | AID 588402; in the data active means inhibition above about 50%
Target sequence (P04054 whole entry, looked up): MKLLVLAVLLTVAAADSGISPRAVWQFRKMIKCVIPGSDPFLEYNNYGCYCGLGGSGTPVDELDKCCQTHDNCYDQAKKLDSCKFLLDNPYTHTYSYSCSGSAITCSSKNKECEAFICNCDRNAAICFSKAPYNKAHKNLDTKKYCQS
Starred values were filed as active, the others as inactive; ? = inconclusive; · = no result shown. The list is not random: actives were taken first. Their share in the collection is about 1.8%.

SMILES | LANA-H2A inh | ATG4B inh | A1 inh | AI-2 QS mod | HDAC3 inh | HKDC1 inh | PLA2 counter | others
O=C(NCc1cccc(F)c1)c1ccc(N2C(=O)Cn3c(cc4sccc43)C2=O)cc1 | 0 | 41* | 0 | 12 | 5 | -9 | 34
COc1ccc(C(CNC(=O)CN2C(=O)NC(C)(c3ccc4ccccc4c3)C2=O)N2CCCC2)cc1 (stereo not given) | · | -2 | · | · | · | 2 | ·
COc1cc2cc(CCCOC(=O)CCC(=O)O)oc(=O)c2cc1OC | 2 | 8 | 0 | · | 4 | -4 | ·
O=C(Nc1ncccc1O)c1ccc2c(c1)OCCO2 | 1 | -2 | -2 | 9 | · | 3 | ·
O=C1CCC(C(=O)N(CCO)Cc2ccccc2)CN1CC1CCCCC1 (stereo not given) | 0 | 2 | -1 | 19 | 2 | -4 | ·
CN(Cc1ccccc1)S(=O)(=O)c1ccc(NC(=S)NC(=O)C2CCCC2)cc1 | -1 | 50* | 0 | 17 | -1 | -3 | 44
CCOc1ncccc1C(=O)Nc1cccc(S(=O)(=O)N2CCOCC2)c1 | 0 | -15 | 1 | · | 0 | -5 | ·
CON(C)C(=O)CC(CN(Cc1ccccc1)C(=O)OC(C)(C)C)c1ccc(Cl)cc1 (stereo not given) | -464 | 53* | 0 | · | ? | -1 | 79*
CCc1nc(N2CCN(Cc3ccc4c(c3)OCO4)CC2)c2oc3ccccc3c2n1 | 2 | 49* | 1 | 15 | -8 | -1 | 70*
Cc1cccc(C(=O)Nc2ccc(C(=O)N3CCCCC3C)cc2)c1 (stereo not given) | -6 | -1 | -6 | -16 | -1 | 5 | ·
Oc1c(Br)cc(Br)cc1/C=N/n1c(-c2ccccc2)n[nH]c1=S | -2 | 42* | 0 | 72 | 0 | 9 | 9 | ATG4B conf=45*
COc1ccccc1NC(=O)CSc1nccn1Cc1ccccc1 | 1 | 1 | 1 | -7 | 6 | -3 | ·
NC(=O)c1ccc(-n2nnnc2Oc2ccccc2)cc1 | 0 | 54* | 0 | 13 | 4 | -3 | 50
Cc1ccc(S(=O)(=O)Oc2ccc(/C=C3/C(=N)N4C(=NC3=O)SN=C4S(C)(=O)=O)cc2)cc1 | 13 | 54* | 1 | 32 | 2 | 16 | 67*
CCCCCC(O)(c1ccc(OC)cc1)C(CN1CCOCC1)c1ccccc1 (stereo not given) | -4 | -5 | ? | -8 | 14 | 2 | ·
O=C(Nc1c(F)cccc1F)c1ccc2c(c1)CCN2S(=O)(=O)c1ccccc1 | -4 | 69* | 0 | 22 | 9 | -1 | 69*
Cc1nn(Cc2c(F)c(F)c(F)c(F)c2F)c(C)c1NC(=O)c1cccc(COc2ccccc2Cl)c1 | -5 | 63* | 0 | 5 | -1 | -9 | 56*
CCOc1ccccc1C1NC(=O)c2ccccc2O1 (stereo not given) | -2 | 1 | 0 | 3 | ? | 3 | ·
COCCn1c(C)cc(C(=O)CSc2nc(C)nc3sc4c(c23)CCC4)c1C | -4 | 57* | 1 | 7 | 1 | -10 | 37
N#Cc1c(NCc2ccccc2)ccnc1Cl | 4 | -2 | 0 | 2 | 6 | -2 | ·
O/N=C(/c1ccc(F)cc1)C1CC1c1c(F)cccc1Cl (stereo not given) | 1 | 48* | 0 | -42 | -5 | 0 | 47
Cc1ccccc1Cn1cc(NC(=O)CSc2nc3c(c(C(F)(F)F)n2)CCc2ccccc2-3)cn1 | 0 | 78* | 1 | 28 | 5 | 10 | 73*
FC(F)(F)c1cccc(NC(=S)NCc2ccccc2)c1 | -6 | 59* | 0 | -42 | 6 | 4 | 62*
COc1cc(/C=C2/C(=N)N3C=CSC3=NC2=O)ccc1OCCCOc1c(C)cccc1C | 1 | 49* | 0 | 10 | -2 | -3 | 37 | ATG4B conf=57*
CC(C)NC(=O)CN(C(=O)CCC(=O)Nc1nccs1)c1ccc(C(C)C)cc1 | -6 | 9 | 0 | 17 | 16 | 3 | ·
SMILES | LANA-H2A inh | ATG4B inh | A1 inh | AI-2 QS mod | HDAC3 inh | HKDC1 inh | PLA2 counter | others
CCc1ccccc1OCC(=O)Nc1cc(S(=O)(=O)N(CC)CC)ccc1N1CCOCC1 | -5 | 54* | -1 | · | 8 | 7 | 92*
Cc1cc(C)cc(NC(=O)c2nnn(Cc3cc(C)ccc3C)c2N)c1 | -2 | 57* | 0 | 26 | 7 | -1 | 78*
Cc1ccc(CNC(=O)C2CCCN(c3nc4ccccc4o3)C2)cc1 (stereo not given) | 0 | -10 | -1 | -5 | 2 | -5 | ·
NC(=S)c1ncc(C(F)(F)F)cc1Cl | -2 | -2 | 2 | 8 | -5 | -4 | ·
CCN1CCS/C1=C\C=C\C1=[N+](CC)CCS1 | · | 4 | · | 23 | · | 1 | ·
CC(C)C[C@H](NC(=O)c1nc[nH]c1C(=O)NCC(=O)OC(C)(C)C)C(=O)OCc1ccccc1 | -2 | -1 | 0 | 18 | 8 | 2 | ·
COc1ccc(-n2nc3c(N4CCC(C(=O)N5CCCCCC5)CC4)nnc(C)c3c2C)cc1 | -4 | 75* | 1 | 18 | -7 | -3 | 79*
O=C1CCc2cc(NS(=O)(=O)c3ccc([N+](=O)[O-])cc3)cc3c2N1CC3 | · | 4 | · | 22 | · | 2 | ·
Cc1nc2c(C(=O)NCCc3ccccc3Cl)c[nH]n2c(=O)c1Cl | -2 | 43* | 0 | 81 | 6 | 16 | 57*
C#CCNC(=O)C1=C[C@@H](c2ccc3c(c2)OCO3)C[C@@H](OCCCCO)O1 | -2 | 4 | 0 | 10 | -10 | 4 | ·
Cc1sc2nc(C3CC3)nc(SCC(=O)N3CC(=O)Nc4ccccc43)c2c1C | 1 | 69* | -1 | 37 | -1 | -1 | 77*
Brc1ccc2[nH]c3c(N4CCc5ccccc5C4)ncnc3c2c1 | -2 | 48* | 1 | 26 | 2 | 1 | 63*
O=S(=O)([O-])CCC[n+]1c(/C=C\Nc2ccccc2)oc2ccc(-c3ccccc3)cc21 | · | · | · | 14 | · | · | ·
